Screening results (PubChem BioAssay)
MrgX1 agonist = agonists of human MrgX1 receptor | MrgX1-HEK293 cells, Fluo-4 calcium fluorescence, agonist mode; active compounds read high | B-score at 10 µM | hit rate 0.44% among 310,000;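 active = calcium response B-score plate-corrected fluorescence ratio at least 3 library SD, with starting fluorescence B-score inside 5 SD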
Target sequence (Q96LB2 whole entry, looked up): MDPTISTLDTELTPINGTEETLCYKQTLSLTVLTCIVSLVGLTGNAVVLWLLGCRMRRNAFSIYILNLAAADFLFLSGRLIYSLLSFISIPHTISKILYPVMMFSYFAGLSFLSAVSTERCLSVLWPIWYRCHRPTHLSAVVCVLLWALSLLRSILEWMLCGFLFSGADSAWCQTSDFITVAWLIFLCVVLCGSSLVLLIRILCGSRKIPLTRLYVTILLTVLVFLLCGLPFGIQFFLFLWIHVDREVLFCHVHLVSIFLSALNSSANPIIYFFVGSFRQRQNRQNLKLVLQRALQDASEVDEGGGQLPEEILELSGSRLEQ
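Test system: HEK293 cells stably expressing human MrgX1 receptor; amount: 15,000 cells per well; doses: compound delivered in addition one of three; times: overnight plating before 1 h dye loading; detection: Fluo-4 NW calcium-flux fluorescence, kinetic read; read-out basis: B-scored fluorescence response ratio; controls: positive and negative controls per plate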
RGS4 inh = inhibitors of human RGS4 | B-score at 10 µM | hit rate 0.45% among 310,000 | HEK293 M3R/RGS4 inducible, Fluo-4 calcium flux; active compounds read high; triggered by carbachol at its EC20 | P49798;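 active = B-score, a plate-corrected calcium signal, over three deviations above library mean, with baseline fluorescence within five deviations of library mean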;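 note: RGS4 expression induced by doxycycline in cells with stable M3 receptor; B-score is computed from the integrated fluorescence ratio over baseline after carbachol; higher B-score means a larger calcium signal and so more RGS4 inhibition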
Target sequence (P49798 whole entry, looked up): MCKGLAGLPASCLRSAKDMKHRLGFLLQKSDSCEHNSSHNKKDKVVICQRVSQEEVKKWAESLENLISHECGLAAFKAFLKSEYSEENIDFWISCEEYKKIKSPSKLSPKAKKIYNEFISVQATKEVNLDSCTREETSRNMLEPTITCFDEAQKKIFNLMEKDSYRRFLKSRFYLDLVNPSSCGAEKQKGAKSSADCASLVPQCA
MrgX1 antag = human MrgX1 receptor antagonism, primary screen; MRGX1-HEK293 calcium flux, Fluo-4, BAM8-22 antagonism; active compounds read low; B-score at 10 µM; hit rate 1.3% among 310,000; AID 588676;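 active = calcium-response B-score plate-corrected more than 3 library SD below zero, starting fluorescence within 5 deviations, no agonist response on first addition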;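 note: peak minus trough fluorescence over baseline after final BAM8-22 challenge near maximal dose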
MrgX1 PAM = allosterically activates human MrgX1 receptor signaling | Q96LB2 | MrgX1-HEK293, Fluo-4 calcium flux, FDSS; active compounds read high | B-score at 10 µM | hit rate 0.63% among 310,000 | AID 588675;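 active = plate-corrected calcium response at least 3 library SD above typical, normal starting fluorescence, not activating the receptor alone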;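 note: compound read alongside a low EC10 to EC30 dose of BAM8-22 agonist; peak minus trough fluorescence over baseline measured at the second addition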
RGS4 pot = RGS4 potentiation or activation; hit rate 0.92% among 310,000; HEK293 M3R/inducible RGS4, carbachol calcium flux Fluo4; active compounds read low; B-score at 10 µM; AID 463111;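 active = B-score of the integrated calcium signal more than 4 SD below the library mean, with starting fluorescence not abnormally high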;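 note: negative B-score means reduced calcium response which marks RGS4 activation or potentiation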
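Material: M3R-expressing HEK293 line, RGS4 induced by doxycycline | Schedule: Overnight RGS4 induction, 30 min dye load 37 °C, 20 min compound RT | Measured by: Fluo4 fluorescence kinetic imaging of calcium | Read-out: Integrated calcium ratio converted to B score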
MrgX1 ant reconf = confirmation of human MrgX1 receptor antagonists; hit rate 19% among 2,300; MrgX1-HEK293, BAM8-22 calcium flux, Fluo-4; active compounds read low; remaining BAM8-22 calcium response % of control (active compounds read low), % at 10 µM; shares compounds with MrgX1 antag;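 active = remaining agonist calcium response no higher than 100% minus 3 SD of agonist-only control wells, with starting fluorescence near control levels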;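 note: agonist BAM8-22 given at a near maximal EC90 to ECmax level; peak minus minimum fluorescence divided by baseline after agonist addition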
HEK293 Ca flux = activity in parental HEK293 cells lacking MrgX1; shares compounds with MrgX1 antag; Fluo-4 calcium fluorescence, FDSS; fluorescence ratio F(max-min)/F0 at 10 µM; hit rate 2% among 4,000; AID 624111;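 active = duplicate-averaged calcium fluorescence ratio at least three times the standard deviation of buffer wells, a nonspecific response in parental cells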
HEK293 Ca counter = counter-screen for MrgX1 allosteric activators: effect in parental HEK293 cells | shares compounds with MrgX1 antag | parental HEK293 calcium flux, Fluo-4 fluorescence ratio; active compounds read high | fluorescence ratio F(max-min)/F0 at 10 µM | hit rate 0.4% among 4,000 | AID 624114;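 active = calcium fluorescence ratio, averaged over duplicates, at least 3 SD of the buffer-well ratio, meaning a nonspecific response in receptor-free cells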;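 note: untransfected parental HEK293 lacking MrgX1 used as counterscreen for MrgX1 allosteric activators; fluorescence change taken during the second addition on a kinetic imager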
HEK293 Ca cntr2 = MrgX1 activator counter-screen hit in parental HEK293 cells; shares compounds with MrgX1 antag; Fluo-4 calcium fluorescence (FDSS); active compounds read high; fluorescence ratio F(max-min)/F0 at 10 µM; hit rate 8.7% among 4,000;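 active = calcium fluorescence ratio at least three times the spread of buffer wells, meaning a non-specific response in parental cells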
Numbers without * were called inactive; i = inactive; x = not tested or not shown; ! = a repeat was not active. The list is not random: actives were taken first. Their share in the collection is about 3.5%.

SMILES	MrgX1 agonist	RGS4 inh	MrgX1 antag	MrgX1 PAM	RGS4 pot	MrgX1 ant reconf	HEK293 Ca flux	HEK293 Ca counter	HEK293 Ca cntr2
Cc1nc(SCC(=O)NCCc2ccc(Cl)cc2)nc(C)c1C	i	i	i	i	i	x	x	x	x
CCOc1cc(/C=C2\N=C(SCC)SC2=O)cc([N+](=O)[O-])c1OC(C)=O	i	i	i	i	i	x	x	x	x
Cc1ccc(NC(=O)c2cccnc2)cc1S(=O)(=O)N(C)C	i	i	i	i	i	x	x	x	x
CC(=O)c1c(O)c(C)c(-c2ccccc2)n(-c2ccccc2)c1=O	i	i	i	i	i	x	x	x	x
O=C(Nc1ccc(F)cc1)Nc1cc(OCC(F)(F)F)cc(OCC(F)(F)F)c1	i	i	-5.98*	i	i	61.8%*	i	i	i
CC(C)NC(=O)NC(=O)COc1ncnc2sccc12	i	i	-4.89*	i	i	i	i	i	i
CC(N)C12CC3CC(CC(C3)C1)C2 (centres undefined)	i	i	-4.98*!	i	i	i	i	i	i
COc1ccc(-c2cc(-c3ccc(Cl)cc3)c(C#N)c(SCC(=O)O)n2)cc1	i	i	-5.86*	i	i	i	i	i	i
Cc1c(C(=O)NCCN2CCOCC2)oc2ccc(Br)cc12	i	i	i	i	i	x	x	x	x
Cc1cccn2c(=O)c(/C=C(\C#N)C(N)=O)c(N3CCN(c4cccc(Cl)c4)CC3)nc12	i	i	i	i	i	x	x	x	x
CC(=O)N1CCN(S(=O)(=O)c2cccc(C(=O)Nc3ccccc3N3CCCC3)c2)CC1	i	i	i	i	i	x	x	x	x
O=C(NC1CCCN(c2ccc(C(F)(F)F)cn2)C1)c1cc(Cl)ccc1F (centres undefined)	i	i	-6.65*	i	i	i	i	i	i
Nc1nc(Cl)cc(NCCc2ccc(O)cc2)n1	i	i	-5.83*	i	i	i	i	i	i
O=C(CCSc1ccccc1)NCc1cccnc1	i	i	-5.46*	i	i	85.0%*	i	i	i
Cc1ccc(S(=O)(=O)N2CCCCC2)cc1NC(=O)COC(=O)c1ccc2c(c1)OCO2	i	i	i	i	i	x	x	x	x
Cc1ccc(S(=O)(=O)N2CCC(C(=O)N3CCC(C(=O)NCc4cccnc4)CC3)CC2)cc1	i	i	-6.63*	i	i	85.1%*	i	i	i
O=C1C(=O)N(Cc2ccccc2)C(=O)N1CCN1C(=O)c2ccccc2C1=O	i	i	i	i	i	x	x	x	x
CC(Oc1ccccc1)C(=O)Nc1ccc(C(N)=O)cc1 (centres undefined)	i	i	i	i	i	x	x	x	x
COc1ccc(CN2CCC(N3CC(C)OC(C)C3)CC2)c(OC)c1 (centres undefined)	i	i	-4.77*	i	i	i	i	i	i
CC1CCN(C(C(=O)Nc2ccc(C(C)C)cc2)c2ccc3c(c2)OCO3)CC1 (centres undefined)	i	i	-5.36*	i	i	i	i	i	i
CCn1c(CSc2nc(C)cs2)nc2cc(S(=O)(=O)N(C)C)ccc21	i	i	-4.64*	i	i	i	i	i	i
O=C(NNC(=S)NC(=O)c1sc2ccccc2c1Cl)c1ccc(Cl)cc1	i	i	-18*	i	i	i	i	i	i
CCCN1CCN(C(=O)C(NC(=O)c2ccco2)C(C)C)CC1 (centres undefined)	i	i	i	i	i	x	x	x	x
Cc1ccc(CN2CCN(Cc3ccc(C)s3)CC2CCO)cc1 (centres undefined)	i	i	-5.08*	i	i	i	i	i	i
CCOC(=O)c1cnc2c(cnn2C)c1NCCC(O)C(F)(F)F (centres undefined)	i	i	-4.76*	i	i	i	i	i	i
SMILES	MrgX1 agonist	RGS4 inh	MrgX1 antag	MrgX1 PAM	RGS4 pot	MrgX1 ant reconf	HEK293 Ca flux	HEK293 Ca counter	HEK293 Ca cntr2
COC(=O)C(C)NC(=O)C12CC3CC(C1)CC(c1ccc(C)cc1)(C3)C2 (centres undefined)	i	i	i	i	i	x	x	x	x
COC(=O)c1ccc(C2SCC(=O)N2Cc2ccccc2)cc1 (centres undefined)	i	i	i	i	i	x	x	x	x
Cc1ccnc(Nc2nc(-c3ccc(Cl)cc3)cs2)c1	i	i	i	i	i	x	x	x	x
CC(=O)Cc1ccccc1OC(=O)c1ccco1	i	i	-6.22*	i	i	i	i	i	i
O=C(NCC1CCCN1S(=O)(=O)c1cccs1)c1ccc(Cl)cc1 (centres undefined)	i	i	-5.65*	i	i	i	i	i	i
COc1ccc(CNC(=O)C2CCN(c3nnc(N4CCCC4=O)s3)CC2)cc1	i	i	-5.28*	i	i	i	i	i	i
O=C(CSCc1nc2ccccc2[nH]1)Nc1ccc2ccccc2c1	i	i	-4.91*	i	i	i	i	i	i
Cc1nnc(NC(=O)c2ccc(S(=O)(=O)N3CCCCCC3)cc2)o1	i	i	-12.1*	i	i	i	i	i	i
O=C(CSCc1ccccc1Br)NNC(=S)NCc1ccco1	i	i	i	i	i	x	x	x	x
COc1ccc(OC)c(NC(=O)c2cc(-c3cc(C)c(C)cc3O)n[nH]2)c1	i	i	i	i	i	x	x	x	x
CCOC(=O)/C(C#N)=C/c1c[nH]c2ccccc12	i	i	i	i	i	x	x	x	x
O=c1[nH]c(Cc2ccccc2)nc2c1oc1ccccc12	i	i	i	i	i	x	x	x	x
COc1ccc2nc(-c3ccc(F)cc3)sc2c1	i	i	-4.57*	i	i	i	i	i	i
